MIC data for 6 molecules are collected here from ChEMBL document CHEMBL1158537, “Antibacterial activities of aminoglycoside antibiotics-derived cationic amphiphiles. Polyol-modified neomycin B-, kanamycin A-, amikacin-, and neamine-based amphiphiles with potent broad spectrum antibacterial activity” (2010).

Experiment [1] has as its system Staphylococcus aureus. The experiment can be described thus: Antibacterial activity against Staphylococcus aureus ATCC 29213 after 24 hrs by macrobroth dilution method. It counts as functional. Conditions: ATCC 29213, 24 h. In outline: (§1)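 Reference strains from the American Type Culture Collection were tested by broth macrodilution following CLSI methodology. The read-out was the minimum inhibitory concentration, reported in μg/mL. The same method was used for the Gram-positive and Gram-negative organisms.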

Experiment [2] relates to Staphylococcus aureus. The experiment can be described thus: Antibacterial activity against methicillin-resistant Staphylococcus aureus ATCC 33592 after 24 hrs by macrobroth dilution method. It counts as functional. The following applies: ATCC 33592, 24 h. In outline: as §1
Experiment [3] concerns Staphylococcus epidermidis. Put plainly: Antibacterial activity against Staphylococcus epidermidis […] after 24 hrs by macrobroth dilution method. The experiment is classed as functional. The method, boiled down: (§2)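 Broth macrodilution was run following CLSI methodology against ATCC reference strains and clinical isolates from the Canadian Intensive Care Unit (CAN-ICU) study, with Gram-positive and Gram-negative organisms tested. The value is the minimum inhibitory concentration, reported in μg/mL.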

In experiment [4] the test system is Staphylococcus epidermidis. Put plainly: Antibacterial activity against methicillin-resistant Staphylococcus epidermidis ATCC 14990 after 24 hrs by macrobroth dilution method. It counts as functional. Conditions: ATCC 14990, 24 h.
Experiment [5] concerns Streptococcus pneumoniae. The experiment can be described thus: Antibacterial activity against Streptococcus pneumoniae ATCC 49619 after 24 hrs by macrobroth dilution method. The experiment is classed as functional. The following applies: ATCC 49619, 24 h. The method, boiled down:
as §2

For experiment [6], the system named is Escherichia coli. Put plainly: Antibacterial activity against gentamicin-resistant Escherichia coli ATCC 6174 after 24 hrs by macrobroth dilution method. The experiment is classed as functional. The following applies: ATCC 6174, 24 h. The method, boiled down:
as §1

The test system of experiment [7] is Escherichia coli. Put plainly: Antibacterial activity against Escherichia coli ATCC 25922 after 24 hrs by macrobroth dilution method. The following applies: ATCC 25922, 24 h. The experiment is classed as functional. In outline: as §1
The subject of experiment [8] is Escherichia coli. Put plainly: Antibacterial activity against Escherichia coli CAN-ICU 63074 after 24 hrs by macrobroth dilution method. The experiment is classed as functional. Conditions: CAN-ICU 63074, 24 h. The method, boiled down:
as §2

The subject of experiment [9] is Pseudomonas aeruginosa. The experiment can be described thus: Antibacterial activity against Pseudomonas aeruginosa ATCC 27853 after 24 hrs by macrobroth dilution method. The experiment is classed as functional. The following applies: ATCC 27853, 24 h. The method, boiled down:
as §2

Experiment [10] concerns Pseudomonas aeruginosa. Put plainly: Antibacterial activity against Pseudomonas aeruginosa CAN-ICU 62308 after 24 hrs by macrobroth dilution method. It counts as functional. Conditions: CAN-ICU 62308, 24 h. The method, boiled down: as §2
Experiment [11] relates to Stenotrophomonas maltophilia. The experiment can be described thus: Antibacterial activity against Stenotrophomonas maltophilia CAN-ICU 62585 after 24 hrs by macrobroth dilution method. The experiment is classed as functional. Conditions: CAN-ICU 62585, 24 h. The method, boiled down:
as §2

Experiment [12] deals with Acinetobacter baumannii. The experiment can be described thus: Antibacterial activity against Acinetobacter baumannii CAN-ICU 63169 after 24 hrs by macrobroth dilution method. Conditions: CAN-ICU 63169, 24 h. It counts as functional. In outline:
as §2

Experiment [13] has as its system Klebsiella pneumoniae. The experiment can be described thus: Antibacterial activity against Klebsiella pneumoniae ATCC 13883 after 24 hrs by macrobroth dilution method. The following applies: ATCC 13883, 24 h.

Regarding `CN(C)c1ccc(NC(=O)OC[C@H]2O[C@H](O[C@@H]3[C@@H](OC(=O)Nc4ccc(N(C)C)cc4)[C@H](O[C@H]4O[C@H](CN)[C@@H](OC(=O)Nc5ccc(N(C)C)cc5)[C@H](OC(=O)Nc5ccc(N(C)C)cc5)[C@H]4OC(=O)Nc4ccc(N(C)C)cc4)[C@@H](N)C[C@H]3N)[C@H](OC(=O)Nc3ccc(N(C)C)cc3)[C@@H](N)[C@@H]2OC(=O)Nc2ccc(N(C)C)cc2)cc1.O=C(O)C(F)(F)F`, the MIC was 16 µg/mL in experiment [1]; 32 µg/mL in experiment [2]; 16 µg/mL in experiment [3]; 32 µg/mL in [4]; > 256 µg/mL in experiment [5]; 256 µg/mL in [6]. The MIC in experiment [7] is 256 µg/mL; in [8] it was 256 µg/mL; in experiment [9] it was > 256 µg/mL; in experiment [10], 256 µg/mL; in experiment [11] it was > 256 µg/mL; in [12], > 256 µg/mL. Moreover, in experiment [13], the MIC was > 256 µg/mL.
On to `NC[C@H]1O[C@H](O[C@H]2[C@H](OC(=O)Nc3ccccc3)[C@@H](OC(=O)Nc3ccccc3)[C@H](N)C[C@@H]2N)[C@H](N)[C@@H](OC(=O)Nc2ccccc2)[C@@H]1OC(=O)Nc1ccccc1.O=C(O)C(F)(F)F`, for which the MIC in experiment [1] is 16 µg/mL; in experiment [2], 16 µg/mL; in experiment [3] it was 8 µg/mL; in [4] it was 8 µg/mL; in experiment [5] it was > 256 µg/mL; in experiment [6], 32 µg/mL. The MIC amounted to 32 µg/mL in experiment [7]; 32 µg/mL in [8]; 128 µg/mL in experiment [9]; 128 µg/mL in experiment [10]; 64 µg/mL in experiment [11]; 256 µg/mL in [12]. This molecule also gave an MIC in experiment [13] of 64 µg/mL.
Take `NCC[C@H](OC(=O)Nc1ccccc1)C(=O)N[C@@H]1C[C@H](N)[C@@H](C[C@H]2O[C@H](CN)[C@@H](OC(=O)Nc3ccccc3)[C@H](OC(=O)Nc3ccccc3)[C@H]2OC(=O)Nc2ccccc2)[C@H](OC(=O)Nc2ccccc2)[C@H]1O[C@H]1O[C@H](COC(=O)Nc2ccccc2)[C@@H](OC(=O)Nc2ccccc2)[C@H](N)[C@H]1OC(=O)Cc1ccccc1.O=C(O)C(F)(F)F`: the MIC in experiment [1] was 8 µg/mL; in [2], 16 µg/mL; in experiment [3], 2 µg/mL; in [4] it was 2 µg/mL; in experiment [5], 32 µg/mL; in experiment [6] it was 256 µg/mL. The MIC in experiment [7] was 256 µg/mL; in experiment [8], 256 µg/mL; in experiment [9], > 256 µg/mL; in experiment [10], 256 µg/mL; in [11] it was 128 µg/mL; in [12] it was 256 µg/mL. The MIC in experiment [13] stood at 256 µg/mL.
With `NC[C@H]1OC(O[C@H]2[C@H](OCc3ccc(Cl)cc3)[C@@H](O[C@H]3O[C@H](COCc4ccc(Cl)cc4)[C@@H](OCc4ccc(Cl)cc4)[C@H](N)[C@H]3OCc3ccc(Cl)cc3)[C@H](N)C[C@@H]2N)[C@H](OCc2ccc(Cl)cc2)[C@@H](OCc2ccc(Cl)cc2)[C@@H]1OCc1ccc(Cl)cc1.O=C(O)C(F)(F)F` (stereo partly drawn), the MIC in experiment [1] was 32 µg/mL; in experiment [2], 32 µg/mL; in experiment [3], 32 µg/mL; in experiment [4] it was 16 µg/mL; in experiment [5], 64 µg/mL; in experiment [6] it was 128 µg/mL. The MIC is 128 µg/mL in experiment [7]; 64 µg/mL in [8]; > 128 µg/mL in experiment [9]; > 128 µg/mL in experiment [10]; > 128 µg/mL in experiment [11]; > 128 µg/mL in experiment [12]. For the same molecule, the MIC in [13] is > 128 µg/mL.
`COC[C@H]1O[C@H](O[C@@H]2[C@@H](OC)[C@H](OC3O[C@H](CN)[C@@H](OC)[C@H](OC)[C@H]3OC)[C@@H](N)C[C@H]2N)[C@H](OC)[C@@H](N)[C@@H]1OC.O=C(O)C(F)(F)F` (stereo partly drawn): the MIC was > 256 µg/mL in experiment [1]; > 256 µg/mL in experiment [2]; 256 µg/mL in [3]; > 256 µg/mL in experiment [4]; > 256 µg/mL in experiment [5]; > 256 µg/mL in experiment [6]. Also, the MIC in experiment [7], in [8], in experiment [9], in experiment [10], in [11] and in experiment [12] was > 256 µg/mL throughout. Further, the MIC in experiment [13] was > 256 µg/mL.
Take `NC[C@H]1O[C@H](O[C@H]2[C@H](OC(=O)Nc3ccccc3)[C@@H](O[C@H]3O[C@H](COC(=O)Nc4ccccc4)[C@@H](OC(=O)Nc4ccccc4)[C@H](N)[C@H]3OC(=O)Nc3ccccc3)[C@H](N)C[C@@H]2N)[C@H](OC(=O)Nc2ccccc2)[C@@H](OC(=O)Nc2ccccc2)[C@@H]1OC(=O)Nc1ccccc1.O=C(O)C(F)(F)F`: the MIC in [1] was 32 µg/mL; in [2], 32 µg/mL; in experiment [3] it was 4 µg/mL; in experiment [4], 8 µg/mL; in [5], 64 µg/mL; in experiment [6] it was > 256 µg/mL. The MIC in [7], in [8], in [9], in experiment [10], in [11] and in [12] was > 256 µg/mL in each case. Moreover, the MIC in experiment [13] is > 256 µg/mL.
